One block for each compound: values may come before it.
What was measured:
[1] = biological target: Gamma-secretase; assay: Modulation of gamma secretase in human H4 cells expressing human wild type APP assessed as inhibition of amyloid beta 42 production after 22 hrs by electrochemiluminescence assay; format: cell-based
How it was run: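 H4 cells overexpressing human APPwt, 10,000/well, were exposed to compound 22 h at 37°C, 5% CO2. Supernatant was diluted with medium on an MSD anti-Aβ42 plate and detected with S-tag 6E10 (1:50, 1 h). Read-out was electrochemiluminescence.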

[2] = biological target: Cytochrome P450 2C9 (Homo sapiens, UniProt P11712); assay: Inhibition of CYP2C9 in human liver microsomes using diclofenac as substrate in presence of NADPH by LC-MS/MS analysis; format: ADME
Cytochrome P450 2C9, sequence (P11712 whole entry): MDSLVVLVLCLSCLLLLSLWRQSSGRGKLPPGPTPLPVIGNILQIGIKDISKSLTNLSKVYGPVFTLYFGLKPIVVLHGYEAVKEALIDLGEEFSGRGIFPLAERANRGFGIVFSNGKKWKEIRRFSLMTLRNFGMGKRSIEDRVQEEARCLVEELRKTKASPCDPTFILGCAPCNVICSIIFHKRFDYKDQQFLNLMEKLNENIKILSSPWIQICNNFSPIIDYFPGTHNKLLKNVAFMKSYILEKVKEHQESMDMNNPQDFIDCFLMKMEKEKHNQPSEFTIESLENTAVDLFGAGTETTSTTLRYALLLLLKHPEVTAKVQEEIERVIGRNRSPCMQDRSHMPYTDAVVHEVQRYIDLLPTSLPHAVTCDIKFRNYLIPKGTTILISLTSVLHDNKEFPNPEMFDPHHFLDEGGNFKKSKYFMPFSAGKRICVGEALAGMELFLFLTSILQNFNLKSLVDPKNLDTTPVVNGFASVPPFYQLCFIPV
How it was run: (§1)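 Human pooled liver microsomes (0.1 mg/ml) at 37°C in 0.1 M Tris with 5 mM MgCl2. Substrates were dextromethorphan 7 µM (2D6), diclofenac 4 µM (2C9), (S)-mephenytoin 30 µM (2C19) and testosterone 60 µM (3A4). Test compound ran at five concentrations. Reactions were started with 1 mM NADPH and stopped by cooling to 8°C plus acetonitrile. Metabolite was read by LC-MS/MS against an isotope internal standard, relative to no-compound control.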

[3] = biological target: Cytochrome P450 2C19 (Homo sapiens, UniProt P33261); assay: Inhibition of CYP2C19 in human liver microsomes using (S)-mephenytoin as substrate in presence of NADPH by LC-MS/MS analysis; format: ADME; how it was run: as §1
Cytochrome P450 2C19, sequence (P33261 whole entry): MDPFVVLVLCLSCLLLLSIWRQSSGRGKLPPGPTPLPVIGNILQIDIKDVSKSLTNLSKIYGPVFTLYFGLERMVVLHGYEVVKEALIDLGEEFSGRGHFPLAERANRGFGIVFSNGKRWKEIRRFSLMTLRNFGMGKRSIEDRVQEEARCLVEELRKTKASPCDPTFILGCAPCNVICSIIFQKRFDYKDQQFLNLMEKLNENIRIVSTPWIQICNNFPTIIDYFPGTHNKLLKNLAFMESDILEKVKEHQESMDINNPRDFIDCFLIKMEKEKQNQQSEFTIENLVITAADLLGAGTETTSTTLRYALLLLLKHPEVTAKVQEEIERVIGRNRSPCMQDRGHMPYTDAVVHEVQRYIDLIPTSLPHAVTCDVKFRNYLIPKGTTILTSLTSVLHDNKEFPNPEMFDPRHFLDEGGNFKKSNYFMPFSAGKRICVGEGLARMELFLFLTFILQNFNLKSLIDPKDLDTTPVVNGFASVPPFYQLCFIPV

[4] = Ratio of drug uptake in Han Wistar rat brain to plasma at 10 umol/kg, po administered via gavage measured 3 hrs post dose by LC/MS/MS analysis; format: ADME, organism-based
How it was run: (§2)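 Fasted female Han Wistar rats were dosed by oral gavage as a Natrosol suspension. Animals were sacrificed 3 h later and plasma and tissues collected and frozen. Concentrations were measured by LC/MS/MS after acetonitrile precipitation.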

[5] = Apparent permeability from apical to basolateral side in MDCK cells expressing human MDR1 at 1 uM at pH 7.4; format: ADME, cell-based, Canis lupus familiaris; details: dog, MDCK-MDR1, pH 7.4
How it was run: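 MDCK-MDR1 monolayers; transport measured apical-to-basal and basal-to-apical at pH 7.4, 37°C, starting from 1 µM in the donor compartment; apparent permeability coefficients derived.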

[6] = Clearance in Han Wistar rat at 1 umol/kg, iv administered as bolus by LC/MS/MS analysis; format: ADME, organism-based; details: in vivo
How it was run: (§3)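 Female fed Han Wistar rats received the compound as an i.v. solution. Blood was sampled at several time points and EDTA plasma prepared. Plasma levels were quantified by LC/MS/MS after acetonitrile precipitation, and PK parameters were calculated by non-compartmental analysis.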

[7] = test system: Rattus norvegicus; assay: In vivo modulation of gamma secretase in rat brain homogenate assessed as decrease in amyloid beta 42 levels at 25 mg/kg, po measured after 3 hrs by electrochemiluminescence assay relative to control; format: functional; parameters: scale not given: the % may be the effect or the level left
How it was run: (§4)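 Rats dosed orally with compound in 0.5% Natrosol/0.01% Tween 80, then anesthetized (Ketavet, Inactin i.p.) and decapitated 3 h later. Brain slices were homogenized in 20 mM Tris pH 8.5 + 0.2% Triton X-100 (5-fold v/w) and spun 1 h at 210,000 x g, 4°C. Aβ42 in the supernatant was read by MSD electrochemiluminescence with S-tag 4G8 detection.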

[8] = test system: Rattus norvegicus; assay: In vivo modulation of gamma secretase in rat brain homogenate assessed as decrease in amyloid beta 42 levels at 30 mg/kg, po measured after 3 hrs by electrochemiluminescence assay relative to control; format: functional; parameters: scale not given: the % may be the effect or the level left; how it was run: as §4
[9] = Volume of distribution at steady state in Han Wistar rat at 1 umol/kg, iv administered as bolus by LC/MS/MS analysis; format: ADME, organism-based; details: in vivo, read-out: Vdss; how it was run: as §3
[10] = test system: Rattus norvegicus; assay: Decrease in total amyloid beta 42 levels in rat brain homogenate at 30 mg/kg, po measured after 3 hrs by electrochemiluminescence assay relative to control; parameters: scale not given: the % may be the effect or the level left; details: in vivo
[11] = biological target: T1, hERG (KCNH2) (Homo sapiens, UniProt Q12809); assay: Inhibition of human ERG at 10 uM by patch clamp assay relative to control
T1 sequence (Q12809 whole entry): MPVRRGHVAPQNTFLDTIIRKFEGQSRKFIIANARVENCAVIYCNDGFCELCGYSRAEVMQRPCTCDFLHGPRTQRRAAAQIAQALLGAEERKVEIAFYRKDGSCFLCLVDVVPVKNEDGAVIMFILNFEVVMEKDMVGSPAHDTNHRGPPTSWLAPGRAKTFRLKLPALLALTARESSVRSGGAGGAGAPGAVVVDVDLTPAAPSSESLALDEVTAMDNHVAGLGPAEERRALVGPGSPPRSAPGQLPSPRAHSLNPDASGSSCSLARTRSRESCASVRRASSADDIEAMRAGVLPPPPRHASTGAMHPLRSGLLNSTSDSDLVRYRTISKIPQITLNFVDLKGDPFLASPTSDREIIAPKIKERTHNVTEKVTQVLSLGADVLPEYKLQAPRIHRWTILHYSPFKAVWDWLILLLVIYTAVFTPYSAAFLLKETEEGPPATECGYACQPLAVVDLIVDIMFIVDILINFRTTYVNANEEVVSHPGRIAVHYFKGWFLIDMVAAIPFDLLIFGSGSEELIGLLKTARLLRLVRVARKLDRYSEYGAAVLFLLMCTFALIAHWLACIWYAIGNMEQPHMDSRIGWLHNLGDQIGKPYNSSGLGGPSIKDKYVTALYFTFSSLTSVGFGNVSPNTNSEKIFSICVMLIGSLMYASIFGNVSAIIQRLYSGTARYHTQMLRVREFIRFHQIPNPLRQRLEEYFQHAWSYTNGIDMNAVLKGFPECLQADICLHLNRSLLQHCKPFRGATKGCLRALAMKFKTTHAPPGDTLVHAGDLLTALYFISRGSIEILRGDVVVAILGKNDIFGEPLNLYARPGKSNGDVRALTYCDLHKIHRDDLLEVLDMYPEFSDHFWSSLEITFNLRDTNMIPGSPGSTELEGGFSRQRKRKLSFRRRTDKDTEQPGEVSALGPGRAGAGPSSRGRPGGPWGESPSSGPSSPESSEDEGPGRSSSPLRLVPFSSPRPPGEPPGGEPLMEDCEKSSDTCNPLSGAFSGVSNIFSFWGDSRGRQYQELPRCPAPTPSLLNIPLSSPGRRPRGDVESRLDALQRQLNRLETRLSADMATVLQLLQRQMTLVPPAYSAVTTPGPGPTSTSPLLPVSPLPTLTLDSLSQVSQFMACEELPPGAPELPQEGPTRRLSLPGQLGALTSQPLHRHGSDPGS

[12] = Drug uptake in Han Wistar rat plasma at 10 umol/kg, po administered via gavage measured 3 hrs post dose by LC/MS/MS analysis; format: ADME, organism-based; how it was run: as §2
[13] = biological target: Cytochrome P450 3A4 (Homo sapiens, UniProt P08684); assay: Inhibition of CYP3A4 in human liver microsomes using testosterone as substrate in presence of NADPH by LC-MS/MS analysis; format: ADME; how it was run: as §1
Cytochrome P450 3A4, sequence (P08684 whole entry): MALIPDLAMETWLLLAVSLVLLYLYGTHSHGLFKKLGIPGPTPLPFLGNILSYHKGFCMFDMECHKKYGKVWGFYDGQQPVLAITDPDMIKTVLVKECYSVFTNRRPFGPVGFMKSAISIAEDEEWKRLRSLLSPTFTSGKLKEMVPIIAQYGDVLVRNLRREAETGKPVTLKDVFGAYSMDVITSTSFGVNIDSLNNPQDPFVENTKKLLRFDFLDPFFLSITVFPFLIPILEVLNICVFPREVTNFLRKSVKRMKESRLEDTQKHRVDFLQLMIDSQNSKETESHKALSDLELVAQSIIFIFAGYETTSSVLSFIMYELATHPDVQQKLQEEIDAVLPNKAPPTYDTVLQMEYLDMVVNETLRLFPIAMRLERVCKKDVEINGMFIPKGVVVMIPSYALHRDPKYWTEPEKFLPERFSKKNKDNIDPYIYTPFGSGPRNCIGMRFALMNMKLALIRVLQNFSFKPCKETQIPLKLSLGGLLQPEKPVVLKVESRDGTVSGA

[14] = Drug uptake in Han Wistar rat brain at 10 umol/kg, po administered via gavage measured 3 hrs post dose by LC/MS/MS analysis; format: ADME, organism-based; details: read-out: Drug uptake; how it was run: as §2
[15] = test system: Rattus norvegicus; assay: Decrease in total amyloid beta levels in rat brain homogenate at 30 mg/kg, po measured after 3 hrs by electrochemiluminescence assay relative to control; parameters: scale not given: the % may be the effect or the level left; details: in vivo
[16] = biological target: Gamma-secretase; assay: Modulation of gamma-secretase in human E6 cells expressing HeLaTetON-NotchdeltaE-NLuc/CLuc-RBP assessed as notch cleavage after 16 hrs by bioluminescence assay; format: ADME, cell-based
[17] = Drug uptake in Han Wistar rat muscle at 10 umol/kg, po administered via gavage measured 3 hrs post dose by LC/MS/MS analysis; format: ADME, organism-based, Muscle tissue; details: read-out: Drug uptake; how it was run: as §2
[18] = biological target: T1, hERG (KCNH2); assay: Inhibition of human ERG at 1 uM by patch clamp assay relative to control
[19] = biological target: Cytochrome P450 2D6 (Homo sapiens, UniProt P10635); assay: Inhibition of CYP2D6 in human liver microsomes using dextromethorphan as substrate in presence of NADPH by LC-MS/MS analysis; format: ADME; how it was run: as §1
Cytochrome P450 2D6, sequence (P10635 whole entry): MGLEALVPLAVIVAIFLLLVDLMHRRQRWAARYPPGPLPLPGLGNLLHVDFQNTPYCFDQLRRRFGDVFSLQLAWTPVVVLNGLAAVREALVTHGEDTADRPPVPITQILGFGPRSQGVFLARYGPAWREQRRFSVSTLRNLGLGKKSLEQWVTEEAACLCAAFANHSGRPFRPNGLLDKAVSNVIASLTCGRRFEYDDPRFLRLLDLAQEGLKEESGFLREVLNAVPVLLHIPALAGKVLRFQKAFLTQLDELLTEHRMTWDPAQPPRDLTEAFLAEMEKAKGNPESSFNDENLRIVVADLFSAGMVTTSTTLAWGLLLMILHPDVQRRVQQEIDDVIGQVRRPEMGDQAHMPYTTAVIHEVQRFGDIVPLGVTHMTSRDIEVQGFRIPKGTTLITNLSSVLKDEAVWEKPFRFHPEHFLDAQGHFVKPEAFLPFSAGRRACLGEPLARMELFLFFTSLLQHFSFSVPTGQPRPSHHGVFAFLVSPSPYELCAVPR

[20] = Modulation of gamma secretase in rat E18 cells assessed as inhibition of amyloid beta 42 production after 22 hrs by electrochemiluminescence assay; format: cell-based
[21] = Unbound brain concentration in rat brain at 30 mg/kg, po measured after 3 hrs by LC/MS/MS analysis; format: ADME, organism-based; details: in vivo
How it was run: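 Unbound brain concentration estimated from unbound plasma exposure 3 h after oral dosing, assuming equal plasma–brain distribution. Plasma sampled after dosing in 0.5% Natrosol/0.01% Tween 80 and quantified by LC/MS/MS.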

[22] = Ratio of drug uptake in Han Wistar rat muscle to brain at 10 umol/kg, po administered via gavage measured 3 hrs post dose by LC/MS/MS analysis; format: ADME, organism-based; details: in vivo
How it was run: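 Fasted female Han Wistar rats given 10 µmol/kg orally; sacrificed 3 h post dose, tissues collected and frozen; samples acetonitrile-precipitated, supernatant diluted 1:100 and quantified by LC-ESI-MS/MS; muscle-to-brain concentration ratio.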

[23] = Protein binding in rat plasma at 1 uM after 5 hrs by equilibrium dialysis based LC-MS/MS analysis; format: ADME, cell-free; details: read-out: PPB (converted)
How it was run: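 Equilibrium dialysis: rat EDTA plasma spiked to 1 µM final, dialysed against PBS with dextran (pH 7.4) across a 5–10 kDa membrane. Run 5 h at 37°C; both sides analyzed by HPLC-MS/MS.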

[24] = biological target: T2, Cytochrome P450 2C8 (Homo sapiens, UniProt P10632); assay: Inhibition of CYP2C8 in human liver microsomes in presence of NADPH by LC-MS/MS analysis; format: ADME
T2 sequence (P10632 whole entry): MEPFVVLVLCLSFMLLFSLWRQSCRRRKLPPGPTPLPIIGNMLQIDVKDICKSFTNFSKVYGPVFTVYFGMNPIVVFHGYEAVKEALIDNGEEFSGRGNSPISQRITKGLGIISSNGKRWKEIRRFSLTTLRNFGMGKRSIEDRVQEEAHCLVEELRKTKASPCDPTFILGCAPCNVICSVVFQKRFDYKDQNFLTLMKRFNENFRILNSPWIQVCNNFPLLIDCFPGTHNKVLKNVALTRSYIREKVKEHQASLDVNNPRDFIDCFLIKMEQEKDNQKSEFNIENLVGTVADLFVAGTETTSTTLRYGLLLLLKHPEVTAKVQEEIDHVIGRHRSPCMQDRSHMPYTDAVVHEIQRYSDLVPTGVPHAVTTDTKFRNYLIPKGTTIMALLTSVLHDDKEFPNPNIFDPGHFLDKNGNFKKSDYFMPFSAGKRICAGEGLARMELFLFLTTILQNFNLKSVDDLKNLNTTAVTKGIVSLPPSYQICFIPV

[25] = Mean residence time in Han Wistar rat at 1 umol/kg, iv administered as bolus by LC/MS/MS analysis; format: ADME, organism-based; details: in vivo; how it was run: as §3
[26] = Efflux ratio of apparent permeability from […] in MDCK cells expressing human MDR1 at 1 uM at pH 7.4; format: ADME, cell-based, Canis lupus familiaris; details: dog, pH 7.4, 1 µM
How it was run: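 MDCK-MDR1 monolayers, pH 7.4, 37°C; transport measured apical-to-basal and basal-to-apical from 1 µM initial donor concentration; apparent permeability coefficients derived for each direction, ratio taken.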

SMILES: CCCCn1ncc2c1CCC(Nc1nc3c(-c4ccc(F)cc4C)cccn3n1)C2 (stereo not drawn)
IC50 [1]: 2770 nM

SMILES: CCn1ncc2c1CCC(Nc1nc3c(-c4ccc(OC)nc4)cccn3n1)C2 (stereo not drawn)
IC50 [1]: 90 nM

SMILES: Cc1cc(F)ccc1-c1cccn2nc(NC3CCc4cnn(C)c4C3)nc12 (stereo not drawn)
IC50 [1]: > 30000 nM

SMILES: CCn1ncc2c1CCC(Nc1nc3c(-c4ccccc4C)cccn3n1)C2 (stereo not drawn)
IC50 [1]: 160 nM

SMILES: CCn1ncc2c1CCC(Nc1nc3c(-c4ccc(C)nc4)cccn3n1)C2 (stereo not drawn)
IC50 [1]: 670 nM

SMILES: Cc1cc(F)ccc1-c1cccn2nc(NC3CCc4[nH]ncc4C3)nc12 (stereo not drawn)
IC50 [1]: 4570 nM

SMILES: CCn1nc(Cl)c2c1CCC(Nc1nc3c(-c4ccc(F)cc4C)cccn3n1)C2 (stereo not drawn)
IC50 [1]: 750 nM

SMILES: CCn1ncc2c1CC[C@@H](Nc1nc3c(-c4ccc(F)cc4C)cccn3n1)C2
IC50 [2]: 25000 nM
IC50 [3]: 36000 nM
Kp at 3 h [4]: 1.1
Papp A→B at 1 µM [5]: 78 ×10⁻⁶ cm/s
clearance [6]: 40 mL/min/kg
IC50 [1]: 40 nM
Activity [7]: 53%
Activity [8]: 47%
Vd [9]: 1.5 L/kg
Activity [10]: 3%
inhibition at 10 µM [11]: 39%
concentration at 3 h [12]: 2680 nM
IC50 [13]: > 50000 nM
concentration at 3 h [14]: 2990 nM
Activity [15]: 5%
IC50 [16]: > 30000 nM
concentration at 3 h [17]: 2600 nM
inhibition at 1 µM [18]: 8%
IC50 [19]: > 50000 nM
IC50 [20]: 40 nM
Cp(f) [21]: 30 nM
Ratio [22]: 0.9
fraction unbound at 5 h, 1 µM [23]: 0.012
IC50 [24]: 9500 nM
MRT [25]: 36 min
Ratio [26]: 0.7

Results, then the compound that gave them:

IC50 [1]: 730 nM
SMILES: CCn1ncc2c1CCC(Nc1nc3c(-c4cnccc4C)cccn3n1)C2 (stereo not drawn)

IC50 [1]: 120 nM
SMILES: CCn1ncc2c1CCC(Nc1nc3c(-c4cnccc4OC)cccn3n1)C2 (stereo not drawn)

IC50 [1]: 680 nM
SMILES: CCn1ncc2c1CCC(Nc1nc3c(-c4cccnc4C)cccn3n1)C2 (stereo not drawn)

IC50 [1]: 740 nM
SMILES: CCc1nnn2c1CCC(Nc1nc3c(-c4ccc(F)cc4C)cccn3n1)C2 (stereo not drawn)

IC50 [1]: 3400 nM
SMILES: Cc1cc(F)ccc1-c1cccn2nc(NC3CCc4c(cnn4CC(C)C)C3)nc12 (stereo not drawn)

IC50 [1]: 2200 nM
SMILES: CCn1nnc2c1CCC(Nc1nc3c(-c4ccc(F)cc4C)cccn3n1)C2 (stereo not drawn)

IC50 [1]: 200 nM
SMILES: CCn1ncc2c1CCC(Nc1nc3c(-c4cncc(C)c4)cccn3n1)C2 (stereo not drawn)

IC50 [1]: 9 nM
SMILES: CCn1ncc2c1CC[C@@H](Nc1nc3c(-c4ccc(F)c(Cl)c4)cccn3n1)C2

IC50 [1]: 30 nM
SMILES: CCn1ncc2c1CCC(Nc1nc3c(-c4cc(F)c(F)c(F)c4)cccn3n1)C2 (stereo not drawn)

IC50 [1]: 380 nM
SMILES: Cc1cc(F)ccc1-c1cccn2nc(NC3CCc4c(cnn4C)C3)nc12 (stereo not drawn)

From ChEMBL document CHEMBL4118159, “Discovery of tetrahydroindazoles as a novel class of potent and in vivo efficacious gamma secretase modulators” (Bioorg Med Chem, 2018)
